Measurements from different studies.
BRAF V600E: Serine/threonine-protein kinase B-raf (BRAF, Homo sapiens, UniProt P15056, V600E)
BRAF: Serine/threonine-protein kinase B-raf (BRAF, Homo sapiens, UniProt P15056)

SMILES | target | read-out | action | technique | tested at | measurement | result
Cc1ccc(NC(=O)c2ccnc(C(F)(F)F)c2)cc1-c1cc(OCCO)nc(N2CCOCC2)c1 | BRAF V600E | binding | – | – | 1 µM | remaining binding | 0.35%
CCCCC(=O)Nc1ccc(-c2ccc3ncn(CCC)c(=O)c3c2)cn1 | BRAF V600E | binding | – | competition with immobilised ligand | 0.5 µM | remaining binding | 95%
CO[C@@H]1[C@H](N(C)C(=O)c2ccccc2)C[C@H]2O[C@]1(C)n1c3ccccc3c3c4c(c5c6ccccc6n2c5c31)C(=O)NC4 | BRAF V600E | enzyme activity | inhibitor | – | 1 µM | inhibition | 0%
C[C@H]1CC[C@H](n2c3cnccc3c3cnc(Nc4ccc5c(n4)CCN(C(=O)CO)C5)nc32)CC1 | BRAF | cell-free assay | – | competition with immobilised ligand | 1 µM | remaining binding | 74%
COc1ccc2oc(-c3ccc4nc(N)oc4c3)c/c(=N\c3ccccc3NC(=O)CCN)c2c1 | BRAF V600E | cell-free assay | – | – | 1 µM | remaining signal | 100%
C=CC(=O)N1CCC([C@@H]2CCNc3c(C(N)=O)c(-c4ccc(Oc5ccccc5)cc4)nn32)CC1 | BRAF | enzyme activity | inhibitor | – | 1 µM | inhibition | 0%
Cc1cc2c(C(N)=O)c(N)n(-c3c(C)ccc(O)c3C)c2nc1C | BRAF V600E | binding | – | competition with immobilised ligand | 1 µM | remaining binding | 0.75%
C=CC(=O)N1CCC[C@@H](n2nc(-c3ccc(Oc4ccccc4)cc3)c3c(N)ncnc32)C1 | BRAF V600E | enzyme activity | inhibitor | – | 1 µM | inhibition | 61%
N#Cc1ccc(NC(=O)Nc2ccccc2)cc1 | BRAF | cell-free assay | – | competition with immobilised ligand | 25 µM | remaining binding | 100%
CC#CC(=O)N1CCC[C@H]1c1nc(-c2ccc(C(=O)Nc3ccccn3)cc2)c2c(N)nccn12 | BRAF | enzyme activity | inhibitor | – | 1 µM | inhibition | 43%
CN1CCN(C(=O)c2ccc(NC(=O)Nc3ccc(N(C)c4ccnc(Nc5ccc(CS(C)(=O)=O)cc5)n4)cc3)cc2)CC1 | BRAF | binding | – | competition with immobilised ligand | 1 µM | remaining binding | 89%
C#Cc1cnc(Nc2ccnc(CO)c2)nc1Nc1ccccc1S(C)(=O)=NC#N (centres unmarked) | BRAF | cell-free assay | – | – | 1 µM | remaining signal | 92%
C1=C/COCc2cc(ccc2OCCN2CCCC2)Nc2nccc(n2)-c2cccc(c2)COC/1 | BRAF | binding | – | – | 0.1 µM | remaining binding | 94%
COc1ccc2[nH]c3c4[nH]c5ccc(OC)cc5c4c4c(c3c2c1)C(=O)NC4=O | BRAF V600E | binding | – | – | 1 µM | remaining binding | 89%
